Experimental findings from BindingDB's records for doi:10.1016/j.ejmech.2011.01.042 (Ludwig-Maximilians-University Munich, 2011) are described below.

Where a name gives a salt, the structure may show the parent alone.

Assay [1] addresses T1, Sodium- and chloride-dependent GABA transporter 2 (Mus musculus, UniProt P31649).
T1 sequence (P31649 whole entry): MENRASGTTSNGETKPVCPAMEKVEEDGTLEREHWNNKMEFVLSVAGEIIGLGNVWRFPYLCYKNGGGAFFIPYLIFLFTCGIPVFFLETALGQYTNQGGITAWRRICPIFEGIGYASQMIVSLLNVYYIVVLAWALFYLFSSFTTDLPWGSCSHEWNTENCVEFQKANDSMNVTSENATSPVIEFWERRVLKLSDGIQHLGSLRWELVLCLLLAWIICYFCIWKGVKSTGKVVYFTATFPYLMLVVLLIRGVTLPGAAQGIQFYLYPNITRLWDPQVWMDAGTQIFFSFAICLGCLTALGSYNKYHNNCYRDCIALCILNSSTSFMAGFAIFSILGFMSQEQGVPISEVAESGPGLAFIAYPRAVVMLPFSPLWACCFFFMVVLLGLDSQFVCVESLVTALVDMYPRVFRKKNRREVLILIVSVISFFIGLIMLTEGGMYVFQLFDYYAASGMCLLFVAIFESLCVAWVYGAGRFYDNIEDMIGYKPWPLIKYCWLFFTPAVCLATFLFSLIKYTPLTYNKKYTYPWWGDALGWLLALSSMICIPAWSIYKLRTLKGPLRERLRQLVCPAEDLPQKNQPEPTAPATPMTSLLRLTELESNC
Nature of the assay: Inhibition of mouse GAT2-mediated [3H]GABA uptake expressed in human HEK cells. In a few lines: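 The value is pIC50, given as mean ± SEM of three independent experiments, each run in triplicate. Where only two experiments were run, uptake is reported rather than pIC50.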

The target of assay [2] is T2, Sodium- and chloride-dependent GABA transporter 3 (Mus musculus, UniProt P31650).
T2 sequence (P31650 whole entry): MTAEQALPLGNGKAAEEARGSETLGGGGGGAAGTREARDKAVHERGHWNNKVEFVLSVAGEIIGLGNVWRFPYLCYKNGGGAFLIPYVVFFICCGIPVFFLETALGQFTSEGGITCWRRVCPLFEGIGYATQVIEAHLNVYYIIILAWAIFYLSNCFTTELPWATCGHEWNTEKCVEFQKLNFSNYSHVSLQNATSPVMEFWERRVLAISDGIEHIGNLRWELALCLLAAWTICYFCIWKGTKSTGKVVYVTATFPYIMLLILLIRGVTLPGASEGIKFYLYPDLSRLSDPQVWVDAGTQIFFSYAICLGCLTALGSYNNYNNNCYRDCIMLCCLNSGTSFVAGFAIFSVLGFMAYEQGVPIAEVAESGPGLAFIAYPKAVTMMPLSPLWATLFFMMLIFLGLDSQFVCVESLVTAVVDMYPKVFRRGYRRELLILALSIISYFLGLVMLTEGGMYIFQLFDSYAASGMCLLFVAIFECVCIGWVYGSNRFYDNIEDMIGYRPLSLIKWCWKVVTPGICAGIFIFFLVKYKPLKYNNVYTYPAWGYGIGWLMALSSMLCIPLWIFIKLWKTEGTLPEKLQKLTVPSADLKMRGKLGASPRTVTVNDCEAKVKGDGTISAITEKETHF
The assay is described as follows: Inhibition of mouse GAT3-mediated [3H]GABA uptake expressed in human HEK cells assessed as specific binding remaining at 1 mM.

A word on the IC50: it is the concentration at which inhibition is half-maximal. Regarding `Cc1ccsc1C(=CCCN(C)C1CCCc2o[nH]c(=O)c21)c1sccc1C` (stereo not drawn) [4-((4,4-bis(3-methylthiophen-2-yl)but-3-enyl)(methyl)amino)-4,5,6,7-tetrahydrobenzo[d]isoxazol-3-ol], in assay [1], half-maximal inhibition (IC50) required 22 µM.
Compound `COc1ccc(C2(O)CCN(CCCn3c4ccccc4c4ccccc43)CC2)cc1` [1-(3-(9H-carbazol-9-yl)propyl)-4-(4-methoxyphenyl)piperidin-4-ol] came in with an IC50 in assay [1] of 1.4 µM.
`O=C(O)CCCCCCn1ccnc1` [7-Imidazol-1-yl-heptanoic acid; hydrochloride]: the IC50 in assay [2] was determined as 776 µM.
